In general, apparent Kd refers to the concentration giving half-maximal binding under the conditions of the assay.

The data set relates to MS2 coat protein. Briefly: apparent Kd, MS2 coat protein; higher = weaker binding; RNA-MaP array; FMN 200 µM where present. The gist of the method: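 Apparent Kd: the median of filtered binding-curve fits from single clusters. Designs were transcribed on Illumina sequencing-chip clusters by stalled E. coli RNA polymerase and titrated with SNAP-549-labelled MS2 coat protein from 0.7 or 1.5 nM, doubling to 3 µM, in 100 mM Tris-HCl pH 7.5, 80 mM KCl, 4 mM MgCl2, BSA, DTT, yeast tRNA and Tween-20. Each series ran without and then with constant ligand, and green signal was normalised to red-channel RNA signal and control-cluster median Fmax.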

Setting [1] is: designed as: OFF switch for flavin mononucleotide, no ligand.
[2] abbreviates: ligand present: flavin mononucleotide, designed as: OFF switch for flavin mononucleotide.
Setting [3] is: designed as: ON switch for flavin mononucleotide, no ligand.
Setting [4] is: ligand present: flavin mononucleotide, designed as: ON switch for flavin mononucleotide.

As for “UCGUUUUUUGAGGAUAUGCGACGUUCCUUCGUCGUAGAAGGCGAUACAUGAGGAUCACCCAUGUUUAUGGGCAU”, the “apparent Kd” value runs as follows: under setting [1], 108 nM; under setting [2], 138 nM.
“GGACGUCACAUGAACAUGAGGAUCACCCAUGUAAAUUCUCAUGAGGAUAUGGAACCUAAUUGGUUCCAGAAGGCAUGGACGUCC”: the “apparent Kd” value reads like this: under setting [3], 1270 nM; under setting [4], 381 nM.
For “AGACCGUUCGAGAAGGUGCGAGAGAAAUGUGAGUGAGGAUAUUGAAACAUGAGGAUCACCCAUGUCAUGAGGAUCGCCGAUGUG”, the “apparent Kd” value is, setting by setting: under setting [3], 39.6 nM; under setting [4], 31.6 nM.
The matching figures for “GCAUUGAUAACAGGAUAUAUGUUUCCUACAUGAGGAUCACCCAUGUAGGUGAUCAGCCGCGAAAAGUAGAAGGGUUAUCAAUGC”: 18 nM and 16.7 nM.
As for “AUUGUUUAUGUAGGAUAUGCCUGGCGUGCCUUUGCAGAAGGACAUGAGGAUCACCCAUGUAUUGCGGUCUGCGUUCAGAUCGCA”, the “apparent Kd” value reads like this: under setting [1], 33.2 nM; under setting [2], 44.3 nM.
Turning to “GGUACCAACACAGGAUAUGCUAUCCUUUGGGUAGCAGAAGGGUGAAACAUGAGGAUCACCCAUGUGGUGCCAGGGCGUGAGCCC”, the “apparent Kd” value runs as follows: under setting [3], 1460 nM; under setting [4], 96.2 nM.
For “UGUCGGAGCAGAGGAUAUUACAUGAGGAUCACCCAUGUAUGAACCAAUAGCUGGAAACAGCAGUGUAAGAAGGCUGCUCCGACA”, the “apparent Kd” value is 12.5 nM under setting [1] and 143 nM under setting [2].
On to “AAGUAGAUCCGAGGAUAUACAAUCCGGAAACGGUACAUGAGGAUCACCCAUGUAGAAGGCGGAUCUACAGGUACUAAAGUACCA”, for which the “apparent Kd” value is 6.5 nM under setting [1] and 8.32 nM under setting [2].
In the case of “AAAACAUGAGGAUCACCCAUGUAAAGAUCGGUUAAUUGUUGUGAGGAUAUACUAAAUUUUAGGUUGUAGAAGGCACUGGGUACA”, the “apparent Kd” value reads like this: under setting [3], 43.1 nM; under setting [4], 54.9 nM.
On to “AAAGUACAUGAGGAUCACCCAUGUUGAAAAAAUCGAGGAUAUGCGAAAAAAAAAAAAAAAGCAGAAGGUGAAAAAA”, for which the “apparent Kd” value came to 49 nM under setting [3] and 42.4 nM under setting [4].
For “AGCCUACAUGAGGAUCACCCAUGUCAGGAUAUCUCGCGACAUGUCAAGUUCACGUUGCAGAGAAGGGACUCGGG”, the “apparent Kd” value amounted to 56.6 nM under setting [1] and 63.6 nM under setting [2].
As to “UAUGAGCGAGGAUAUGCUUGGGACUGUCGGAAUGUGGCGGGACAUGAGGAUCACCCAUGUAGAAGGCGCGAGCG”, the “apparent Kd” value is, setting by setting: under setting [1], 95.1 nM; under setting [2], 212 nM.
For “CGUGCGUAUGUGAGGAUAUGCUGGUCCUUGGAUCGGCAGAAGGCACAUGAGGAUCACCCAUGUGGUGUCGUACG”, in that order: 351 nM and 22.9 nM.
For “CAUUAAUUCAUUAUAGUAAUUAUACAGGAUAUGUUACAUGAGGAUCACCCAUGUAUUCAUGGUAAACAGAAGGGUAAUACUAGA”, in that order: 12.3 nM and 22.4 nM.
Turning to “AUGUACCUAGGAUAUACAUGAGGAUCACCCAUGUAGCUUCACGUGGUAGGAUCCUUUGGUAGAAGGAGGAUCUU”, the “apparent Kd” value under setting [1] was 37.3 nM and the “apparent Kd” value under setting [2] was determined as 68.2 nM.
For “CUUUUGUGAGGAUAUCAGUAGUAAUUAAAUAAAAUUACUACUGAGAAGGCACAUGAGGAUCACCCAUGUUCCUC”, in that order: 41.3 nM and 338 nM.
Turning to “UUGCCUCAGAACAUGAGGAUCACCCAUGUGCUGCGGGCAUCGUAGGAUAUGAUGGUAUGAUACCAUCAGAAGGAUGAUGGUACC”, the “apparent Kd” value under setting [3] stood at 6.18 nM and the “apparent Kd” value under setting [4] was 5.77 nM.
Take “CAGUUCUGAGGAUAUCCAUCCUCCUACAUGAGGAUCACCCAUGUUUCCCUCUGGGUUUUCGGAGAAGGCAGUUAUC”: the “apparent Kd” value came out at 299 nM under setting [1] and 547 nM under setting [2].
As to “GUCAGCUCGUGAGGAUAUACAACACUGCUUCGGCAGUGUAUUAAGAUCACAUGAGGAUCACCCAUGUAGAAGGCACGAGCAGAU”, the “apparent Kd” value under setting [1] amounted to 13.4 nM and the “apparent Kd” value under setting [2] turned out to be 258 nM.
Regarding “AGUUAAUAUCGAGGAUAUCUCAUGGAUACAUGAGGAUCACCCAUGUUAAUGGGAGAAGGCGAUAUUAACAGCAUGUUACAUGCA”, the “apparent Kd” value stood at 28 nM under setting [3] and 7.38 nM under setting [4].
Consider “CCUAUGUGAGGAUAUCACUGGUCUUCUCACUGGAUGACCAGUGAGAAGGCACAUGAGGAUCACCCAUGUCGGUG”, for which the “apparent Kd” value was 436 nM under setting [1] and 349 nM under setting [2].
The matching figures for “GGGCUCGGAGGAUAUACAAUGGGCUCGGGAAAUCGGGUCUUACAUGAGGAUCACCCAUGUAGAAGGUCGGGUCU”: 22.2 nM and 47.1 nM.
In the case of “AAGCGAGGGACAGGAUAUGCGGCGAAACUCGCCGCAGAAGGGUCGACAUGAGGAUCACCCAUGUCCUUACGCUCCACGUAGUGG”, the “apparent Kd” value runs as follows: under setting [3], 107 nM; under setting [4], 455 nM.
Turning to “GGGUAACAUGAGGAUCACCCAUGUGAGGAUAUCCUAGGGAUGGAAGCCCGGCCAACCAGGAGAAGGUACUAAAG”, the “apparent Kd” value is 83.2 nM under setting [1] and 89.7 nM under setting [2].
As for “UUAACAUGAGGAUCACCCAUGUCGUGCAAGAUGAGUUCUGGUGAGGAUAUACAUGGUAAAGAACUGUAGAAGGCACUGGGUACA”, the “apparent Kd” value by setting is: under setting [3], 290 nM; under setting [4], 139 nM.
As to “UGUUGAUAGCAGAAGGACAUGAGGAUCACCCAUGUACGGAUACAAAUAUAUGUAGGAUAUGCUAUUGACUAAGAGUGAGCGUUC”, the “apparent Kd” value was found to be 5.78 nM under setting [1] and 7.87 nM under setting [2].
For “CUUGUUUAUGUAGGAUAUGCCUGGCGUGCCUUUGCAGAAGGACAUGAGGAUCACCCAUGUAGUAUGAGGCUUACCCUUGUCGCC”, the “apparent Kd” value under setting [1] came to 28.2 nM and the “apparent Kd” value under setting [2] was determined as 24.5 nM.
On to “GCUGACGAUGUAGGAUAUCUCGACGAUAAGUCGAGAGAAGGACAUGAGGAUCACCCAUGUAAAACUCCGUCAGCGAGGAAACUC”, for which the “apparent Kd” value is 16.3 nM under setting [1] and 17.8 nM under setting [2].
For the sequence “GGAGGACGAAACAUGAGGAUCACCCAUGUGUUAUAAUUAAUAUAGGAUAUGUUUAUACUUUUUGGGCAGAAGGAUGAUAAUGCC”, the “apparent Kd” value reads like this: under setting [3], 19.6 nM; under setting [4], 16.1 nM.
Take “UACGUACAGAAGAACUCCGGGUCCAGAAGGGACAUGAGGAUCACCCAUGUACCGUUGAUUGCUUGUCAGGAUAUGGACCCGGCC”: the “apparent Kd” value runs as follows: under setting [1], 6.67 nM; under setting [2], 28 nM.
For “UCAUCGUGAGGAUAUUAUCGUAAGUGCAGGGUCUGACUUAGUAAGAAGGCACAUGAGGAUCACCCAUGUCCCUC”, in that order: 20.2 nM and 28.5 nM.
On to “GCCCGAACCACAGGAUAUCCCAAUGUUUUACAGGGAGAAGGGUGAGAGUAUGACAUGAGGAUCACCCAUGUUGUUCGGGUGGAA”, for which the “apparent Kd” value is, setting by setting: under setting [3], 709 nM; under setting [4], 227 nM.
Regarding “GCCAUUGCAUGAGGAUAUGCUCCCGUUUCGGGAGCAGAAGGCAUGUCAUAAGACAUGAGGAUCACCCAUGUAGUUAAGAUGGCA”, the “apparent Kd” value worked out at 398 nM under setting [3] and 15.2 nM under setting [4].
For “AAAGCACAUGAGGAUCACCCAUGUGGAAAUAACACAGGAUAUCUGGCCUAAGCUUAGGCGAGAGAAGGGUGACCUA”, the “apparent Kd” value reads like this: under setting [3], 88.9 nM; under setting [4], 223 nM.
Consider “AAAAAGUGAGGAUAUACGCUGUGGAGUAGACACAACCAGACGUAGAAGGCACAUGAGGAUCACCCAUGUCCAAA”, for which the “apparent Kd” value reads like this: under setting [1], 24.9 nM; under setting [2], 51.9 nM.
With “GUAGCAUUAAUAGGAUAUUCAUACCGGAAACGGACAUGAGGAUCACCCAUGUGGCGAAAGCCUUGGGAGAAGGUAAUAUGCUAC”, the “apparent Kd” value worked out at 821 nM under setting [3] and 240 nM under setting [4].
“AAAAAAAAAAGGCAGGAUAUUCAAAAAAAAACAUGAGGAUCACCCAUGUAAAAAAAAAAAAAAUGGAAGAAGGGCCAAAAAAAAAA”: the “apparent Kd” value was determined as 21.1 nM under setting [3] and 22.5 nM under setting [4].
Turning to “UUUUCACAUGAGGAUCACCCAUGUGAGGAUAUGGUUUCGCUGGCCGUAGCCAGUGGAACCAGAAGGCGCGUGAU”, the “apparent Kd” value runs as follows: under setting [1], 60.7 nM; under setting [2], 66.4 nM.
The matching figures for “GUGUACAGAGGAUAUACUUAUGGAGUCACGAAAGUGGCUUCACAUGAGGAUCACCCAUGUAGAAGGCUGUACAC”: 28.1 nM and 31.1 nM.
For “ACAUGAGGAUCACCCAUGUGAUGAUCUUCCAUGUCAUAUUUCAGAAGGCUCGCAUGUUUGAUGAGAGAGGAUAUGGAAUAUGCG”, in that order: 790 nM and 368 nM.
With “GCACGGAAAGGAUAUGCACGGCUAGCUCGCGUUUUUGUGUGACAUGAGGAUCACCCAUGUAGAAGGUUCAGUGG”, the “apparent Kd” value was found to be 68 nM under setting [1] and 71.8 nM under setting [2].
For “AGUAGAUCAGGAUAUACAUGAAAGAUCAAAAUGUCACUACUACAUGAGGAUCACCCAUGUAGAAGGGAUCUACA”, in that order: 52.9 nM and 36.7 nM.
As to “ACAUUCACUCGACUGGUUCUUAACAUGAGGAUCACCCAUGUAGAGGAUAUAGGAAUUCUGGGUUCCUAGAAGGCUACGUGAGUG”, the “apparent Kd” value is, setting by setting: under setting [1], 15.9 nM; under setting [2], 76.7 nM.
As for “CUCAGACAUGAGGAUCACCCAUGUCAGGAUAUCGUCUACCUGUGGAAACACAGGUAGACGAGAAGGGAUGUGUU”, the “apparent Kd” value under setting [1] turned out to be 51.6 nM and the “apparent Kd” value under setting [2] was 44.1 nM.
For “GGAGAGUCAGGAUAUACAUGAGGAUCACCCAUGUUGGAAAGUGGAGGGACGGGAGUCCGUAGAAGGGACGAGAG”, in that order: 34.4 nM and 27.7 nM.
Take “UUAUCUAUGUAAGGAUAUCGAUGAUAUACGCAUCCGACAUGAGGAUCACCCAUGUUAUAUUUUGUCGAGAAGGUACAUUGUCGG”: the “apparent Kd” value runs as follows: under setting [3], 46.8 nM; under setting [4], 50.3 nM.
Consider “CGAAUACGCGUGAGGAUAUCGUUCGAAUAUUGCGAUGAGAAGGCACAUGAGGAUCACCCAUGUAGGUAUCCUGG”, for which the “apparent Kd” value is, setting by setting: under setting [1], 73.2 nM; under setting [2], 120 nM.
The matching figures for “AGAUGACAAAGUCAUCUCGCGCAGACAUGAGGAUCACCCAUGUAGGAUAUAUUACUCAAAGAGUAAUAGAAGGACAUGUGUCUU”: 33.5 nM and 91.7 nM.

The values above are taken from the EternaBench riboswitch data.
